Calls of active or inactive are those of the source. The calls are words filed in the database; no cut-off is given here.
Tests used:
[1] = molecular target: Beta-1 adrenergic receptor (Rattus norvegicus) (UniProt P18090); experiment: Antagonistic activity was determined for 50% inhibition of tachycardia response in anesthetized, normotensive rat at a dose range of 0.3-3 mg/kg(iv); type: functional, organism-based
Outline: (§1)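 Anesthetized normotensive rats received the test agent iv as HCl salts in three cumulative doses. The tachycardic response to (±)-isoproterenol (0.1 mg/kg iv) was measured. ID50 is the iv dose giving 50% inhibition of that response, reported as mean ± SEM. Analysis used analysis of variance with Duncan's multiple range statistic.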

Rattus norvegicus [2] = experiment: Antihypertensive activity was determined before dosing in conscious, spontaneously hypertensive rats(SHR); type: functional
Outline: (§2)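 Blood pressure (mmHg) and heart rate (beats/min) were measured directly in conscious spontaneously hypertensive rats before oral dosing. Groups had n = 4, and values are means ± SEM.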

Rattus norvegicus [3] = experiment: Antihypertensive activity was determined before dosing in conscious, spontaneously hypertensive rats(SHR); 12/~1; type: functional
Rattus norvegicus [4] = experiment: Change in blood-pressure was determined after 1 hr administration of (10 mg/kg/po) in conscious, spontaneously hypertensive rats(SHR); type: functional
Outline: (§3)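 Conscious spontaneously hypertensive rats (n = 4 per group) were dosed orally at 10 mg/kg as HCl salts, with placebo as a control group. Blood pressure was measured directly, and heart rate was also recorded. Changes from pre-dose values were read at 1, 2, 3 and 4 h and reported as means ± SEM. Analysis used ANOVA with Duncan's multiple range statistic.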

Rattus norvegicus [5] = experiment: Change in blood-pressure was determined after 2 hr administration of (10 mg/kg/po) in conscious, spontaneously hypertensive rats(SHR); type: functional; outline: as §3
Rattus norvegicus [6] = experiment: Change in blood-pressure was determined after 3h administration of (10 mg/kg/po) in conscious, spontaneously hypertensive rats(SHR); type: functional; outline: as §3
Rattus norvegicus [7] = experiment: Change in blood-pressure was determined after 4 hr administration of (10 mg/kg/po) in conscious, spontaneously hypertensive rats(SHR); type: functional; outline: as §3
Rattus norvegicus [8] = experiment: Change in Heart rate(beats/min) was determined after 1 hr of (10 mg/kg p.o.) administration in conscious, spontaneously hypertensive rats; type: functional; outline: as §3
Rattus norvegicus [9] = experiment: Change in Heart rate(beats/min) was determined after 2 hr of (10 mg/kg p.o.) administration in conscious, spontaneously hypertensive rats; type: functional; outline: as §3
Rattus norvegicus [10] = experiment: Antihypertensive activity was determined by Heart rate(beats/min) measurement before dosing in conscious, spontaneously hypertensive rats; type: functional; outline: as §2
Rattus norvegicus [11] = experiment: Change in Heart rate(beats/min) was determined after 3h of (10 mg/kg p.o.) administration in conscious, spontaneously hypertensive rats; type: functional; outline: as §3
Rattus norvegicus [12] = experiment: Change in Heart rate(beats/min) was determined after 4 hr of (10 mg/kg p.o.) administration in conscious, spontaneously hypertensive rats; type: functional; outline: as §3
[13] = molecular target: T1, Adrenergic receptor alpha (Rattus norvegicus) (UniProt P15823+P23944+P43140+P22086+P19328+P22909)
[14] = tested on: Adrenergic receptor alpha (Rattus norvegicus); experiment: Relative alpha-adrenergic blocking potency was determined after administration of intravenously
[15] = molecular target: Beta-1 adrenergic receptor (Rattus norvegicus) (UniProt P18090); experiment: Potency to block Beta-1 adrenergic receptor relative to labetolol
Outline: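 Rats, iv dosing as HCl salts in three cumulative doses. Antagonism of the tachycardic response to (±)-isoproterenol (0.1 mg/kg iv) was measured. ID50 is the dose giving 50% inhibition of that response (mean ± SEM), with 3-8 animals per compound. Statistics used analysis of variance with Duncan's multiple range test.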

[16] = molecular target: Beta-1 adrenergic receptor (Rattus norvegicus) (UniProt P18090); experiment: Antagonistic activity was determined for 50% inhibition of tachycardia response in anesthetized, normotensive rat at a dose range of 0.1-1(iv); type: functional, organism-based; outline: as §1
Rattus norvegicus [17] = experiment: Decrease in blood pressure(mm/Hg) was determined after administration of (10 mg/kg/po); 30-32/>4; type: functional
Rattus norvegicus [18] = species: Rattus norvegicus; experiment: Potency (vasodilation) relative to labetolol; type: functional
[19] = Ratio of Relative potency of beta1/alpha bock values; 26-39
[20] = molecular target: Beta-1 adrenergic receptor (Rattus norvegicus) (UniProt P18090); experiment: Antagonistic activity was determined for 50% inhibition of tachycardia response in anesthetized, normotensive rat at a dose range of 0.03-0.3 mg/kg(iv); type: functional, organism-based; outline: as §1
Rattus norvegicus [21] = experiment: Change in blood-pressure was determined after 1 hr administration of(10 mg/kg/po) in conscious, spontaneously hypertensive rats(SHR); type: functional; outline: as §3
Rattus norvegicus [22] = experiment: Change in blood-pressure was determined after 2 hr administration of(10 mg/kg/po) in conscious, spontaneously hypertensive rats(SHR); type: functional; outline: as §3
Rattus norvegicus [23] = experiment: Change in blood-pressure was determined after 3h administration of(10 mg/kg/po) in conscious, spontaneously hypertensive rats(SHR); type: functional; outline: as §3
Rattus norvegicus [24] = experiment: Change in blood-pressure was determined after 4 hr administration of(10 mg/kg/po) in conscious, spontaneously hypertensive rats(SHR); type: functional; outline: as §3
[25] = Ratio of Relative potency of beta1/alpha bock values; type: functional
[26] = molecular target: T1, Adrenergic receptor alpha (Rattus norvegicus); remark: listed apart in the source
[27] = molecular target: Beta-1 adrenergic receptor (Rattus norvegicus) (UniProt P18090); experiment: Antagonistic activity was determined for 50% inhibition of tachycardia response in anesthetized, normotensive rat at a dose range of 0.3-3 mg/kg(iv); Inactive; type: functional, organism-based; outline: as §1
Rattus norvegicus [28] = experiment: Decrease in blood pressure(mm/Hg) was determined after administration of (10 mg/kg/po); type: functional
Outline: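 Conscious spontaneously hypertensive rats, n = 4 per group, placebo control. Single oral dose of 10 mg/kg as HCl salt. Blood pressure and heart rate were measured directly before dosing and at 1, 2, 3 and 4 h after. Change from predose is given as mean ± SEM. Statistics used analysis of variance with Duncan's multiple range test.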

[29] = molecular target: T1, Adrenergic receptor alpha (Rattus norvegicus); remark: listed apart in the source

Beta-1 adrenergic receptor (Rattus norvegicus), sequence (P18090 whole entry, looked up): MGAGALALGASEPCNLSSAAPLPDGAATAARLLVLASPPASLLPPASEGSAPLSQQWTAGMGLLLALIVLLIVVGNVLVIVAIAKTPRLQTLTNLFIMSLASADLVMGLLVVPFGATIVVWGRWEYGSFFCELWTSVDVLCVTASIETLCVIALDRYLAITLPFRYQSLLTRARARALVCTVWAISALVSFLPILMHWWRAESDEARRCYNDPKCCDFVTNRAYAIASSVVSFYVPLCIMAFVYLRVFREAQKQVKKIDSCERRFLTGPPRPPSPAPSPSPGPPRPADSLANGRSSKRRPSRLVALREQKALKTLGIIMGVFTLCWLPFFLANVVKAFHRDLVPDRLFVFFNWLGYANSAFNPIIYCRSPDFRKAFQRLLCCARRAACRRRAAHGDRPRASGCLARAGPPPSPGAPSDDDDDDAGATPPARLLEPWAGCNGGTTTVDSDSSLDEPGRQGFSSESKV

Row | Structure (SMILES) | ID50 [1] [mg/kg] | BP (Rattus norvegicus [2]) [mmHg] | Change in BP (Rattus norvegicus [4]) [mmHg] | Change in BP (Rattus norvegicus [5]) [mmHg] | Change in BP (Rattus norvegicus [6]) [mmHg] | Change in BP (Rattus norvegicus [7]) [mmHg] | Heart rate (Rattus norvegicus [8]) [beats min-1] | Heart rate (Rattus norvegicus [9]) [beats min-1] | Heart rate (Rattus norvegicus [10]) [beats min-1] | Heart rate (Rattus norvegicus [11]) [beats min-1] | Heart rate (Rattus norvegicus [12]) [beats min-1] | ID50 [13] [mg/kg] | Relative potency [15] | Decrease in blood pressure (Rattus norvegicus [17]) | Relative potency (Rattus norvegicus [18]) | Decrease in blood pressure (Rattus norvegicus [28]) | also measured
1 | C[C@H](CCc1ccccc1)NC[C@@H](O)c1ccc(O)c(C(N)=O)c1.Cl | 5 | 158 | -12 | -5 | -4 | -3 | -9 | -16 | 359 | -34 | -39 | 1.3 | – | – | – | – | Decreace in BP (Rattus norvegicus [3]): 12 mmHg; Relative potency [14]: 5.1
2 | CC(CCc1ccccc1)NCC(O)c1ccc(O)c(C(N)=O)c1 (centres undefined) [LABETALOL] | – | 160 | -29 | -22 | -20 | -20 | -13 | -18 | 362 | -27 | -23 | 7.1 | 1 | >30 | 1 | – | ID50 [16]: 0.25 mg/kg; Ratio [19]: 26
3 | C[C@H](CCc1ccccc1)NC[C@H](O)c1ccc(O)c(C(N)=O)c1.Cl [DILEVALOL HYDROCHLORIDE] | – | 160 | – | – | – | – | -47 | -41 | 378 | -55 | -45 | – | 3.5 | >30 | 7 | – | ID50 [20]: 0.07 mg/kg; Change in BP (Rattus norvegicus [21]): -26 mmHg; Change in BP (Rattus norvegicus [22]): -26 mmHg; Change in BP (Rattus norvegicus [23]): -29 mmHg; Change in BP (Rattus norvegicus [24]): -27 mmHg; Ratio [25]: > 500; ID50 [26]: 35 mg/kg
4 | C[C@@H](CCc1ccccc1)NC[C@@H](O)c1ccc(O)c(C(N)=O)c1.Cl | – | 159 | 4 | 10 | 11 | 8 | 8 | 1 | 356 | -4 | -7 | 4.8 | 0 | – | – | 0 | ID50 [27]: inactive
5 | C[C@@H](CCc1ccccc1)NC[C@H](O)c1ccc(O)c(C(N)=O)c1.Cl | 4.1 | 164 | -5 | -2 | 6 | 8 | 7 | 5 | 362 | -8 | 6 | – | < 0.06 | – | – | 0 | ID50 [29]: inactive

From ChEMBL document CHEMBL1121973, “Synthesis and comparison of some cardiovascular properties of the stereoisomers of labetalol” (1982)
